Assay results of several laboratories.
Lines come from different studies, so protocols differ.
Matrix: plasma

Nc1ccn([C@@H]2O[C@H](CO)[C@@H](O)C2(F)F)c(=O)n1 — AUC(0-t) (male Sprague-Dawley rat; intravenous; 5 mg/kg): 160 µg·h/mL
C1=C/COCc2cc(ccc2OCCN2CCCC2)Nc2nccc(n2)-c2cccc(c2)COC/1 — AUC(0-t) (male Sprague-Dawley rat; oral; 36 mg/kg): 3.12 µg·h/mL
C=CC(=O)N1CCC[C@@H](n2nc(-c3ccc(Oc4ccccc4)cc3)c3c(N)ncnc32)C1 — AUC(0-t) (rat; oral; 40 mg/kg): 0.304 µg·h/mL
Cc1ccc2c(c1)C(=O)[C@]1(O)CCN(c3ccc4nc(C)ccc4c3)C1=N2.Cl — AUC(0-t) (female rat; subcutaneous; 40 mg/kg; multiple doses, once daily): 17 µM·h
CCCCC(=O)Nc1ccc(-c2ccc3ncn(CCC)c(=O)c3c2)cn1 — AUC(0-t) (male rat; intravenous; 2.5 mg/kg): 2.56 µg·h/mL
CNC(=O)c1cc(Oc2ccc(NC(=O)Nc3ccc(Cl)c(C(F)(F)F)c3)cc2)ccn1 — AUC(0-t) (male Sprague-Dawley rat; oral; 100 mg/kg; single dose): 17.7 µg·h/mL
O=C1CCC(N2Cc3cc(C4CCN(Cc5ccccc5)CC4)ccc3C2=O)C(=O)N1 (stereo not drawn) — AUC(0-t) (male Sprague-Dawley rat; intravenous; 1 mg/kg): 0.309 µg·h/mL
C[C@H]1[C@@H](O)O[C@@H]2O[C@@]3(C)CC[C@H]4[C@H](C)CC[C@@H]1[C@@]24OO3 — AUC(0-t) (male Sprague-Dawley rat; oral; 10 mg/kg): 0.234 µg·h/mL
COc1ccc(N(Cc2csc(-c3ccccc3)n2)C(=O)CCCCCC(=O)NO)cc1 — AUC(0-t) (female Sprague-Dawley rat; intravenous; 5 mg/kg): 0.0299 µg·h/mL
CCCCCCCCCC(=O)N[C@@H](Cc1c[nH]c2ccccc12)C(=O)N[C@H](CC(N)=O)C(=O)N[C@@H](CC(=O)O)C(=O)N[C@@H]1C(=O)NCC(=O)N[C@@H](CCCN)C(=O)N[C@@H](CC(=O)O)C(=O)N[C@H](C)C(=O)N[C@@H](CC(=O)O)C(=O)NCC(=O)N[C@H](CO)C(=O)N[C@@H]([C@H](C)CC(=O)O)C(=O)N[C@@H](CC(=O)c2ccccc2N)C(=O)O[C@@H]1C — AUC(0-t) (male Wistar rat; subcutaneous; 125 mg/kg; single dose): 2450 µg·h/mL
CONC(=O)c1cccc2c1cc(C)n2-c1nc2c(c(NCc3ccccc3)n1)CCCN2 — AUC(0-t) (male Sprague-Dawley rat; oral; 10 mg/kg; single dose): 0.0238 µg·h/mL
COc1cc(-c2cc(C(C)=O)n3ccccc23)c(OC)cc1Cn1ccnc1 — AUC(0-t) (male Sprague-Dawley rat; intravenous; 5 mg/kg): 4.28 µg·h/mL
C[C@H]1Oc2cc(cnc2N)-c2c(nn(C)c2C#N)CN(C)C(=O)c2ccc(F)cc21 — AUC(0-t) (male Sprague-Dawley rat; oral; 10 mg/kg): 3.16 µg·h/mL
CC[C@@H]([C@H](C)O)n1ncn(-c2ccc(N3CCN(c4ccc(OC[C@@H]5CO[C@@](Cn6cncn6)(c6ccc(F)cc6F)C5)cc4)CC3)cc2)c1=O — AUC(0-t) (Sprague-Dawley rat; oral; 40 mg/kg): 6.55 µg·h/mL
CC(=O)c1c(C)c2cnc(Nc3ccc(N4CCNCC4)cn3)nc2n(C2CCCC2)c1=O — AUC(0-t) (male Sprague-Dawley rat; intravenous; 5 mg/kg): 1.91 µg·h/mL
C[C@@]12C[C@@]3(O)O[C@@H](O1)[C@]1(COC(=O)c4ccccc4)[C@H]3C[C@@]12O[C@@H]1O[C@H](CO)[C@@H](O)[C@H](O)[C@H]1O — AUC(0-t) (male Sprague-Dawley rat; oral; 80 mg/kg): 0.00374 µg·h/mL
COc1nc(-c2cccc(-c3ccccc3)c2C)ccc1CNCCNC(=O)CCCCCCCCCCC(=O)N1CCN(CCNC(=O)c2cc3c(=O)n4cccc(C)c4nc3n(CCc3cccs3)c2=N)CC1 — AUC(0-t) (male Sprague-Dawley rat; intravenous; 2 mg/kg): 1.62 µg·h/mL
Cn1c(=O)c2[nH]cnc2n(C)c1=O — AUC(0-t) (male Sprague-Dawley rat; intravenous; 11.25 mg/kg): 24.9 µg·h/mL
